Experimental data published in ChEMBL document CHEMBL1287707, “Virtual screening against nuclear factor κB (NF-κB) of a focus library: Identification of bioactive furocoumarin derivatives inhibiting NF-κB dependent biological functions involved in cystic fibrosis” (Bioorg Med Chem, 2010).
Activity calls are given as the source filed them. The calls are words filed in the database; no cut-off is given here.

biological target: T1, Nuclear factor NF-kappa-B p105 subunit (Homo sapiens, UniProt P19838); assay: Inhibition of NF-KB p50 subunit/DNA interaction after 20 mins by EMSA
T1 sequence (P19838 whole entry): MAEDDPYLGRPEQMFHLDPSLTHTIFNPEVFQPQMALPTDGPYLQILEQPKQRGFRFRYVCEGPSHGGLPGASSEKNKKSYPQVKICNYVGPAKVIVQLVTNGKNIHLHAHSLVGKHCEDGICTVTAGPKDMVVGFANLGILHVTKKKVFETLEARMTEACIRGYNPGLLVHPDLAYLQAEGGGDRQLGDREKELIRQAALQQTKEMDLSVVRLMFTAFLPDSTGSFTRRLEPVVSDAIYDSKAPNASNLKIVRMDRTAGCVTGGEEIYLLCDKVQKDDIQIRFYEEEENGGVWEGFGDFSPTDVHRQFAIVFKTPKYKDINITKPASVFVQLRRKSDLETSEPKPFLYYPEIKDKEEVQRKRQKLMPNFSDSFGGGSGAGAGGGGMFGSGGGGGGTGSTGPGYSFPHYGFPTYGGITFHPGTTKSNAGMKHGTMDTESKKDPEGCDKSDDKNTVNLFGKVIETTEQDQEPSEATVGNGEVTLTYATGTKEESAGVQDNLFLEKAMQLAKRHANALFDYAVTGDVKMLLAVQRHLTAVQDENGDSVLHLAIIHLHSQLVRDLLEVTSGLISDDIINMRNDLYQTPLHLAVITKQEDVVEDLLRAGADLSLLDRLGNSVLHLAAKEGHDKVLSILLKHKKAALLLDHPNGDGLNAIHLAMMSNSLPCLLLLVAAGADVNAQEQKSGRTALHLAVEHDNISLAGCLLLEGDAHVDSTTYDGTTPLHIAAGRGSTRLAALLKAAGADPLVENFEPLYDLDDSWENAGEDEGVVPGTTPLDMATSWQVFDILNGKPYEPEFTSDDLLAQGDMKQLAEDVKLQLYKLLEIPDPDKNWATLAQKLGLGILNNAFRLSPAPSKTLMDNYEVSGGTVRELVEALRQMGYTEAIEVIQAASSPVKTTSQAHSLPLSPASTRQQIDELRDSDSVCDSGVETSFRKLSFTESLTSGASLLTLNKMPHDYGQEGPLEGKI
In short: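 Recombinant human NF-κB p50 (10 ng) was preincubated 20 min at room temperature with varied compound concentrations in buffer TF with 5% glycerol and 1 mM DTT. 0.25 ng 32P-labelled double-stranded NF-κB site oligo was added for a further 20 min. Complexes were resolved on 6% PAGE in 0.25X TBE and detected by autoradiography. IC50 is the concentration giving 50% inhibition of binding.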

SMILES	IC50 [µM]
O=c1ccc2c(-c3ccccc3S(=O)(=O)O)c3ccc(O)c(O)c3oc-2c1O [PYROGALLOL RED]	10
Cc1cc(=O)oc2cc(O)ccc12 [HYMECROMONE]	200
O=c1ccc2ccc3occc3c2o1 [ANGELICIN]	2500
COc1ccc(C(=O)c2oc3ccc4c(C)cc(=O)oc4c3c2-c2ccccc2)cc1	60
O=C(O)c1ccc(COc2cc(O)cc3oc(=O)c4c(c23)CCC4)cc1	5000

Continued by falling IC50, values first:

IC50 [µM]	SMILES
3000	O=c1ccc2cc3ccoc3cc2o1 [PSORALEN]
50	O=C(O)/C=C/c1ccccc1O [O-COUMARIC ACID]
40	COCCNc1oc2c(c1-c1cc(OC)c(OC)c(OC)c1)c(=O)oc1c(C)cccc12
30	O=c1c(Br)cc2c(-c3ccccc3S(=O)(=O)O)c3cc(Br)c(O)c(O)c3oc-2c1O [BROMOPYROGALLOL RED]
20	O=c1cc(-c2ccccc2)c2cc3c(-c4ccc5c(c4)OCO5)coc3cc2o1

tested on: IB3-1; assay: Antiinflammatory activity in Pseudomonas aeruginosa PAO1 infected human IB3-1 cells assessed as inhibition of IL8 gene expression at 10 uM after 4 hrs by RT-PCR analysis; type: functional, cell-based
In short: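 IB3-1 CF bronchial cells (ΔF508/W1282X) were grown in LHC-8 with 5% FBS, seeded at 200,000 cells/cm2, and serum-starved 18 h. Cells were then preincubated overnight with compound at 10 µM and infected with PAO1 at 30–100 CFU/cell for 4 h at 37 °C. Total RNA was reverse-transcribed and IL-8 mRNA quantified by RT-qPCR.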

SMILES	Activity
COCCNc1oc2c(c1-c1cc(OC)c(OC)c(OC)c1)c(=O)oc1c(C)cccc12	Active
COc1ccc(C(=O)c2oc3ccc4c(C)cc(=O)oc4c3c2-c2ccccc2)cc1	Active
